# Assay results reported in paper PMC2682635 (Psychopharmacology, 2009).
# Several values for one entry are separate records, joined by “and”; a condition that tells them apart may be missing. Equal values may be shown once. Read-outs that look alike come from different tables or passages of the source.
# Key:
# [1] = humans, 25 mg/kg 1,4-BD; ref Thai et al. 2006; cited from earlier work
# [2] = humans, 25 mg/kg 1,4-BD; ref Thai et al. 2006; cited from earlier work; remark: listed apart in the source
# [3] = in vivo; details: plasma, po
# [4] = system: baboons; experiment: Food-maintained operant behavior procedure; assay type: in vivo, Papio anubis
# Procedure, shortened: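 Test compound or vehicle was diluted in water to 150 ml total and infused intragastrically. Sessions started at 9:00 am right after dosing. Food pellets were available 20 h/day on a fixed-ratio schedule via a Lindsley operandum. Pellets earned were counted in ten 2-h bins up to 20 h. Analysis was repeated-measures two-way ANOVA (dose × time), p<0.05.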
# [5] = system: baboons; experiment: 30-min continuous behavioral observation session; assay type: in vivo, Papio anubis; details: 60 to 90 min after drug
# [6] = system: baboons; experiment: Fine-motor task; assay type: in vivo, Papio anubis
# [7] = baboon
# [8] = system: rhesus monkeys; details: food-maintained operant procedure; ref McMahon et al. 2003; cited from earlier work
# [9] = system: baboons; experiment: Paper and pencil behavioral checklists; assay type: in vivo, Papio anubis
compound,measurement,setting,value
"OCCCCO [1,4-BD, 1,4-butanediol]","Maximum concentration of GHB, range",[1],22.2−85.7 μg/ml
same,Mean maximum concentration of GHB,[1],45.6 µg/mL
same,"Maximum concentration of 1,4-BD, range",[2],0.33−14.4 μg/ml
same,"Mean maximum concentration of 1,4-BD",[2],3.84 µg/mL
same,AUC,"[3]; monkey, 32 mg/kg",33.4 µM·h
same,Cmax,"[3]; monkey, 32 mg/kg",5.3 to 7.7 µM
same,half-life,"[3]; monkey, 32 mg/kg",248 min
same,AUC,"[3]; monkey, 100 mg/kg",612 µM·h
same,Cmax,"[3]; monkey, 100 mg/kg",47.8 to 590 µM
same,half-life,"[3]; monkey, 100 mg/kg",35.3 min
same,AUC,"[3]; monkey, 180 mg/kg",942 µM·h
same,Cmax,"[3]; monkey, 180 mg/kg",289 to 1100 µM
same,half-life,"[3]; monkey, 180 mg/kg",42.7 min
same,Tmax,[3],30 min
same,half-life,[3]; 100 mg/kg,< 60 min
same,half-life,[3]; 180 mg/kg,< 60 min
same,Food-maintained behavior compared to vehicle,"[4]; 56 mg/kg, 4 h after administration, p<0.05",increases
same,Food-maintained behavior compared to vehicle,"[4]; 180 mg/kg, 2 h after administration, p<0.001",decreased
same,Food-maintained behavior compared to vehicle,"[4]; 180 mg/kg, 4 h after administration",decreased
same,Food-maintained behavior compared to vehicle,"[4]; 240 mg/kg, 2 h postadministration, p<0.001",decreased
same,Food-maintained behavior compared to vehicle,"[4]; 240 mg/kg, 4 h postadministration, p<0.05",decreased
same,Time food-maintained behavior was suppressed after administration,[4]; high doses,4 h
same,Frequency of scratch/groom compared to vehicle,[5]; 56 mg/kg,increased
same,Frequency of ataxia compared to vehicle,[5]; 180 mg/kg,significantly increased
same,Frequency of scratch/groom compared to vehicle,[5]; 180 mg/kg,increased
same,Frequency of tremor/jerks compared to vehicle,[5]; 180 mg/kg,significantly increased
same,Frequency of vomit/retch compared to vehicle,[5]; 180 mg/kg,significantly increased
same,Duration of lip droop compared to vehicle,[5]; 240 mg/kg,significantly increased
same,Frequency of ataxia compared to vehicle,[5]; 240 mg/kg,significantly increased
same,Frequency of tremor/jerks compared to vehicle,[5]; 240 mg/kg,significantly increased
same,Frequency of vomit/retch compared to vehicle,[5]; 240 mg/kg,significantly increased
same,Time lying down compared to vehicle,[5]; 240 mg/kg,significantly increased
same,Duration to complete the fine-motor task,"[6]; 180 mg/kg, 60 min postadministration, p<0.001",significantly increased
same,Duration to complete the fine-motor task,"[6]; 180 mg/kg, 120 min postadministration, p<0.001",significantly increased
same,Completion of the fine-motor task,[6]; 240 mg/kg,all subjects failed to complete the task within the maximum time of 120 s
same,Duration to complete the fine-motor task,"[6]; 240 mg/kg, 120 min postadministration, p<0.001",significantly increased
same,Duration to complete the fine-motor task,"[6]; any dose, 30-min postadministration",did not alter
same,"Maximum concentrations of 1,4-BD (range)","[7]; 32 mg/kg 1,4-BD",0.48 to 0.69 µg/mL
same,"T1/2 for GHB in plasma relative to T1/2 of 1,4-BD (fold longer)","[7]; 100 mg/kg 1,4-BD",five
same,"T1/2 for GHB in plasma relative to T1/2 of 1,4-BD (fold longer)","[7]; 180 mg/kg 1,4-BD",sevenfold
same,Time after administration at which response rate was decreased,[8],150 min
same,"Duration of effects in ≥50% of subjects, ataxia",[9]; 180 mg/kg IG,4.0 h
same,"Duration of effects in ≥50% of subjects, lip droop",[9]; 180 mg/kg IG,2.5 h
same,"Duration of effects in ≥50% of subjects, tremor/jerk",[9]; 180 mg/kg IG,5.0 h
same,"Duration of effects in ≥50% of subjects, vomit",[9]; 180 mg/kg IG,2.5 h
same,"Number of subjects at maximal effect, ataxia",[9]; 180 mg/kg IG,4/4
same,"Number of subjects at maximal effect, lip droop",[9]; 180 mg/kg IG,2/4
same,"Number of subjects at maximal effect, tremor/jerk",[9]; 180 mg/kg IG,4/4
same,"Number of subjects at maximal effect, vomit",[9]; 180 mg/kg IG,3/4
same,"Recovery of baseline (100% of subjects), ataxia",[9]; 180 mg/kg IG,7.0 h
same,"Recovery of baseline (100% of subjects), lip droop",[9]; 180 mg/kg IG,4.0 h
same,"Recovery of baseline (100% of subjects), tremor/jerk",[9]; 180 mg/kg IG,7.5 h
same,"Recovery of baseline (100% of subjects), vomit",[9]; 180 mg/kg IG,7.5 h
same,"Time to maximal effects, ataxia",[9]; 180 mg/kg IG,2.0 h
same,"Time to maximal effects, lip droop",[9]; 180 mg/kg IG,2 h and 2.0 h
same,"Time to maximal effects, tremor/jerk",[9]; 180 mg/kg IG,1.0 h
same,"Time to maximal effects, vomit",[9]; 180 mg/kg IG,2.5 h
same,"Duration of effects in ≥50% of subjects, ataxia",[9]; 240 mg/kg IG,4.0 h
same,"Duration of effects in ≥50% of subjects, lip droop",[9]; 240 mg/kg IG,3.5 h
same,"Duration of effects in ≥50% of subjects, tremor/jerk",[9]; 240 mg/kg IG,6.0 h
same,"Duration of effects in ≥50% of subjects, vomit",[9]; 240 mg/kg IG,1.0 h
same,"Number of subjects at maximal effect, ataxia",[9]; 240 mg/kg IG,4/4
same,"Number of subjects at maximal effect, lip droop",[9]; 240 mg/kg IG,3/4
same,"Number of subjects at maximal effect, tremor/jerk",[9]; 240 mg/kg IG,4/4
same,"Number of subjects at maximal effect, vomit",[9]; 240 mg/kg IG,3/4
same,"Recovery of baseline (100% of subjects), ataxia",[9]; 240 mg/kg IG,6.0 h
same,"Recovery of baseline (100% of subjects), lip droop",[9]; 240 mg/kg IG,5.0 h
same,"Recovery of baseline (100% of subjects), tremor/jerk",[9]; 240 mg/kg IG,8.0 h
same,"Recovery of baseline (100% of subjects), vomit",[9]; 240 mg/kg IG,7.5 h
same,"Time to maximal effects, ataxia",[9]; 240 mg/kg IG,2.0 h
same,"Time to maximal effects, lip droop",[9]; 240 mg/kg IG,1−2 h and 1 h and 1.0 h
same,"Time to maximal effects, tremor/jerk",[9]; 240 mg/kg IG,2.0 h
same,"Time to maximal effects, vomit",[9]; 240 mg/kg IG,1.0 h
same,Time at which lip droop continued in half of the subjects,[9]; 180 and 240 mg/kg,2.5−3.5 h
same,Time postadministration by which lip droop was no longer observed,[9]; 180 and 240 mg/kg,≤ 5 h
same,"Return to baseline for all observed behavioral effects, time postadministration","[9]; baboon (Papio anubis), in vivo, oral",7−8 h
